Data: ChEMBL document CHEMBL1781932 (J Med Chem, 2011)
Values after ≈ are worked out from the molar mass of the structure shown.

Legend:
Assay type in all cases: functional
Klebsiella pneumoniae [1] = test: Antimicrobial activity against tetracycline-susceptible Klebsiella pneumoniae isolate 109 by CLSI dilution method
Summary of the method: (§1)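 Broth microdilution per CLSI in fresh cation-adjusted Mueller Hinton broth, kept at 4 °C before testing, with defibrinated horse blood added as appropriate. Strains were from ATCC. MIC in µg/mL. Runs were accepted when comparator antibiotics against ATCC quality-control strains fell within recommended ranges.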

Escherichia coli [2] = test: Antimicrobial activity against tetracycline-resistant Escherichia coli isolate 155 harboring tetA gene by CLSI dilution method
Staphylococcus aureus [3] = test: Antimicrobial activity against methicillin-, tetracycline-resistant Staphylococcus aureus isolate 161 harboring tetM gene by CLSI dilution method
Enterococcus faecalis [4] = test: Antimicrobial activity against tetracycline-susceptible Enterococcus faecalis isolate 103 by CLSI dilution method; summary of the method: as §1
Staphylococcus aureus [5] = test: Antimicrobial activity against tetracycline-resistant Staphylococcus aureus isolate 158 harboring tetK gene by CLSI dilution method
Enterobacter cloacae = test: Antimicrobial activity against tetracycline-susceptible Enterobacter cloacae isolate 108 by CLSI dilution method; summary of the method: as §1
Klebsiella pneumoniae [6] = test: Antimicrobial activity against tetracycline-resistant Klebsiella pneumoniae isolate 153 harboring tetA gene by CLSI dilution method
Enterococcus faecalis [7] = test: Antimicrobial activity against tetracycline-resistant Enterococcus faecalis isolate 159 harboring […] gene by CLSI dilution method
Escherichia coli [8] = test: Antimicrobial activity against tetracycline-susceptible Escherichia coli isolate 107 by CLSI dilution method; summary of the method: as §1
Acinetobacter baumannii = test: Antimicrobial activity against tetracycline-susceptible Acinetobacter baumannii isolate 110 by CLSI dilution method; summary of the method: as §1
Streptococcus pneumoniae [9] = test: Antimicrobial activity against tetracycline-susceptible Streptococcus pneumoniae isolate 106 by CLSI dilution method; summary of the method: as §1
Staphylococcus aureus [10] = test: Antimicrobial activity against tetracycline-susceptible Staphylococcus aureus isolate 101 by CLSI dilution method
Streptococcus pneumoniae [11] = test: Antimicrobial activity against tetracycline-resistant Streptococcus pneumoniae isolate 160 harboring tetM gene by CLSI dilution method
Pseudomonas aeruginosa = test: Antimicrobial activity against tetracycline-susceptible Pseudomonas aeruginosa isolate 111 by CLSI dilution method; summary of the method: as §1

SMILES	MIC (Klebsiella pneumoniae [1])	MIC (Escherichia coli [2])	MIC (Staphylococcus aureus [3])	MIC (Enterococcus faecalis [4])	MIC (Staphylococcus aureus [5])	MIC (Enterobacter cloacae)	MIC (Klebsiella pneumoniae [6])	MIC (Enterococcus faecalis [7])	MIC (Escherichia coli [8])	MIC (Acinetobacter baumannii)	MIC (Streptococcus pneumoniae [9])	MIC (Staphylococcus aureus [10])	MIC (Streptococcus pneumoniae [11])	MIC (Pseudomonas aeruginosa)
COCCOc1c2c(c(O)c3cc(CN4CCC4)ccc13)C(=O)C1=C(O)[C@]3(O)C(=O)C(C(N)=O)=C(O)[C@@H](N(C)C)[C@@H]3C[C@@H]1C2	8 µg/mL (≈ 13.2 µM)	32 µg/mL (≈ 52.7 µM)	2 µg/mL (≈ 3.29 µM)	0.5 µg/mL (≈ 0.823 µM)	0.5 µg/mL (≈ 0.823 µM)	8 µg/mL (≈ 13.2 µM)	> 32 µg/mL	2 µg/mL (≈ 3.29 µM)	2 µg/mL (≈ 3.29 µM)	4 µg/mL (≈ 6.58 µM)	0.0313 µg/mL (≈ 0.0515 µM)	0.25 µg/mL (≈ 0.411 µM)	0.25 µg/mL (≈ 0.411 µM)	> 32 µg/mL
CCCNCc1ccc2cc3c(c(O)c2c1)C(=O)C1=C(O)[C@]2(O)C(=O)C(C(N)=O)=C(O)[C@@H](N(C)C)[C@@H]2C[C@@H]1C3	2 µg/mL (≈ 3.73 µM)	4 µg/mL (≈ 7.47 µM)	2 µg/mL (≈ 3.73 µM)	0.5 µg/mL (≈ 0.934 µM)	0.25 µg/mL (≈ 0.467 µM)	2 µg/mL (≈ 3.73 µM)	4 µg/mL (≈ 7.47 µM)	4 µg/mL (≈ 7.47 µM)	1 µg/mL (≈ 1.87 µM)	1 µg/mL (≈ 1.87 µM)	0.0156 µg/mL (≈ 0.0291 µM)	0.5 µg/mL (≈ 0.934 µM)	0.25 µg/mL (≈ 0.467 µM)	32 µg/mL (≈ 59.7 µM)
CN(C)[C@@H]1C(O)=C(C(N)=O)C(=O)[C@@]2(O)C(O)=C3C(=O)c4c(cc5ccc(-c6ccccc6)cc5c4O)C[C@H]3C[C@@H]12	> 32 µg/mL	> 32 µg/mL	8 µg/mL (≈ 14.8 µM)	2 µg/mL (≈ 3.7 µM)	4 µg/mL (≈ 7.4 µM)	> 32 µg/mL	> 32 µg/mL	0.5 µg/mL (≈ 0.925 µM)	> 32 µg/mL	> 32 µg/mL	> 32 µg/mL	2 µg/mL (≈ 3.7 µM)	> 32 µg/mL	> 32 µg/mL
CN(C)[C@@H]1C(O)=C(C(N)=O)C(=O)[C@@]2(O)C(O)=C3C(=O)c4c(c(OCC(O)CO)c5ccc(CN6CCC6)cc5c4O)C[C@H]3C[C@@H]12 (some centres not stated)	> 32 µg/mL	> 32 µg/mL	> 32 µg/mL	32 µg/mL (≈ 51.3 µM)	> 32 µg/mL	> 32 µg/mL	> 32 µg/mL	> 32 µg/mL	> 32 µg/mL	> 32 µg/mL	4 µg/mL (≈ 6.41 µM)	> 32 µg/mL	16 µg/mL (≈ 25.7 µM)	> 32 µg/mL
CN(C)[C@@H]1C(O)=C(C(N)=O)C(=O)[C@@]2(O)C(O)=C3C(=O)c4c(cc5ccc(CN6CC(O)C6)cc5c4O)C[C@H]3C[C@@H]12	4 µg/mL (≈ 7.28 µM)	8 µg/mL (≈ 14.6 µM)	4 µg/mL (≈ 7.28 µM)	0.5 µg/mL (≈ 0.91 µM)	1 µg/mL (≈ 1.82 µM)	2 µg/mL (≈ 3.64 µM)	8 µg/mL (≈ 14.6 µM)	4 µg/mL (≈ 7.28 µM)	1 µg/mL (≈ 1.82 µM)	4 µg/mL (≈ 7.28 µM)	0.0625 µg/mL (≈ 0.114 µM)	0.5 µg/mL (≈ 0.91 µM)	0.5 µg/mL (≈ 0.91 µM)	32 µg/mL (≈ 58.2 µM)
CCCOc1c2c(c(O)c3cc(CN4CCC4)ccc13)C(=O)C1=C(O)[C@]3(O)C(=O)C(C(N)=O)=C(O)[C@@H](N(C)C)[C@@H]3C[C@@H]1C2	8 µg/mL (≈ 13.5 µM)	16 µg/mL (≈ 27 µM)	2 µg/mL (≈ 3.38 µM)	0.25 µg/mL (≈ 0.423 µM)	0.25 µg/mL (≈ 0.423 µM)	16 µg/mL (≈ 27 µM)	32 µg/mL (≈ 54.1 µM)	2 µg/mL (≈ 3.38 µM)	2 µg/mL (≈ 3.38 µM)	1 µg/mL (≈ 1.69 µM)	0.0156 µg/mL (≈ 0.0264 µM)	0.125 µg/mL (≈ 0.211 µM)	0.0625 µg/mL (≈ 0.106 µM)	32 µg/mL (≈ 54.1 µM)
COCCNCc1ccc2c(N(C)C)c3c(c(O)c2c1)C(=O)C1=C(O)[C@]2(O)C(=O)C(C(N)=O)=C(O)[C@@H](N(C)C)[C@@H]2C[C@@H]1C3	16 µg/mL (≈ 26.9 µM)	32 µg/mL (≈ 53.8 µM)	8 µg/mL (≈ 13.5 µM)	1 µg/mL (≈ 1.68 µM)	0.5 µg/mL (≈ 0.841 µM)	16 µg/mL (≈ 26.9 µM)	32 µg/mL (≈ 53.8 µM)	8 µg/mL (≈ 13.5 µM)	4 µg/mL (≈ 6.73 µM)	2 µg/mL (≈ 3.36 µM)	0.0625 µg/mL (≈ 0.105 µM)	0.5 µg/mL (≈ 0.841 µM)	1 µg/mL (≈ 1.68 µM)	> 32 µg/mL
CCN(C)Cc1ccc2cc3c(c(O)c2c1)C(=O)C1=C(O)[C@]2(O)C(=O)C(C(N)=O)=C(O)[C@@H](N(C)C)[C@@H]2C[C@@H]1C3	8 µg/mL (≈ 14.9 µM)	16 µg/mL (≈ 29.9 µM)	2 µg/mL (≈ 3.73 µM)	0.5 µg/mL (≈ 0.934 µM)	0.5 µg/mL (≈ 0.934 µM)	4 µg/mL (≈ 7.47 µM)	32 µg/mL (≈ 59.7 µM)	4 µg/mL (≈ 7.47 µM)	2 µg/mL (≈ 3.73 µM)	2 µg/mL (≈ 3.73 µM)	0.125 µg/mL (≈ 0.233 µM)	0.25 µg/mL (≈ 0.467 µM)	0.25 µg/mL (≈ 0.467 µM)	> 32 µg/mL
CN(C)c1ccc(-c2ccc3cc4c(c(O)c3c2)C(=O)C2=C(O)[C@]3(O)C(=O)C(C(N)=O)=C(O)[C@@H](N(C)C)[C@@H]3C[C@@H]2C4)cc1	> 32 µg/mL	> 32 µg/mL	> 32 µg/mL	> 32 µg/mL	16 µg/mL (≈ 27.4 µM)	> 32 µg/mL	> 32 µg/mL	16 µg/mL (≈ 27.4 µM)	> 32 µg/mL	> 32 µg/mL	> 32 µg/mL	> 32 µg/mL	> 32 µg/mL	> 32 µg/mL
CNCc1ccc2cc3c(c(O)c2c1)C(=O)C1=C(O)[C@]2(O)C(=O)C(C(N)=O)=C(O)[C@@H](N(C)C)[C@@H]2C[C@@H]1C3	4 µg/mL (≈ 7.88 µM)	16 µg/mL (≈ 31.5 µM)	4 µg/mL (≈ 7.88 µM)	0.5 µg/mL (≈ 0.985 µM)	1 µg/mL (≈ 1.97 µM)	2 µg/mL (≈ 3.94 µM)	8 µg/mL (≈ 15.8 µM)	4 µg/mL (≈ 7.88 µM)	1 µg/mL (≈ 1.97 µM)	4 µg/mL (≈ 7.88 µM)	0.0625 µg/mL (≈ 0.123 µM)	0.5 µg/mL (≈ 0.985 µM)	1 µg/mL (≈ 1.97 µM)	16 µg/mL (≈ 31.5 µM)
CN(C)c1ccc2c(O)c3c(cc2c1)C[C@H]1C[C@H]2[C@H](N(C)C)C(O)=C(C(N)=O)C(=O)[C@@]2(O)C(O)=C1C3=O	> 32 µg/mL	> 32 µg/mL	4 µg/mL (≈ 7.88 µM)	4 µg/mL (≈ 7.88 µM)	2 µg/mL (≈ 3.94 µM)	> 32 µg/mL	> 32 µg/mL	4 µg/mL (≈ 7.88 µM)	> 32 µg/mL	> 32 µg/mL	16 µg/mL (≈ 31.5 µM)	2 µg/mL (≈ 3.94 µM)	32 µg/mL (≈ 63 µM)	> 32 µg/mL
COC1CN(Cc2ccc3cc4c(c(O)c3c2)C(=O)C2=C(O)[C@]3(O)C(=O)C(C(N)=O)=C(O)[C@@H](N(C)C)[C@@H]3C[C@@H]2C4)C1	4 µg/mL (≈ 7.1 µM)	16 µg/mL (≈ 28.4 µM)	4 µg/mL (≈ 7.1 µM)	1 µg/mL (≈ 1.77 µM)	0.5 µg/mL (≈ 0.887 µM)	8 µg/mL (≈ 14.2 µM)	16 µg/mL (≈ 28.4 µM)	8 µg/mL (≈ 14.2 µM)	2 µg/mL (≈ 3.55 µM)	2 µg/mL (≈ 3.55 µM)	0.0625 µg/mL (≈ 0.111 µM)	1 µg/mL (≈ 1.77 µM)	0.5 µg/mL (≈ 0.887 µM)	> 32 µg/mL
CNc1cccc2c(O)c3c(cc12)C[C@H]1C[C@H]2[C@H](N(C)C)C(O)=C(C(N)=O)C(=O)[C@@]2(O)C(O)=C1C3=O	> 32 µg/mL	> 32 µg/mL	4 µg/mL (≈ 8.11 µM)	4 µg/mL (≈ 8.11 µM)	2 µg/mL (≈ 4.05 µM)	> 32 µg/mL	> 32 µg/mL	4 µg/mL (≈ 8.11 µM)	> 32 µg/mL	32 µg/mL (≈ 64.8 µM)	4 µg/mL (≈ 8.11 µM)	2 µg/mL (≈ 4.05 µM)	16 µg/mL (≈ 32.4 µM)	> 32 µg/mL
